Compounds with a hit are over-represented: about 2.5% of the library has one in this group of screens.
SENP8 block-1 = inhibitors of human SENP8 protease; purified SENP8, Z-RLRGG-aminoluciferin cleavage, luminescence; inhibition, % at 10 µM; actives 1.2% (n = 330,000); in the data active = inhibition above about 50%
Target sequence (Q96LD8 whole entry, looked up): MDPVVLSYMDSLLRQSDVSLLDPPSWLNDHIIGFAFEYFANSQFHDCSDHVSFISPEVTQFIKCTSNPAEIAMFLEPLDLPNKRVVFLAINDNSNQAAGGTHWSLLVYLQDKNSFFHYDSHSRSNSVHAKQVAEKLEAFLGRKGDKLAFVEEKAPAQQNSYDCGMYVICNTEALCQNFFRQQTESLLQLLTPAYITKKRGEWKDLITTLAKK
SENP7 inh = SENP7 protease inhibition. Q9BQF6. recombinant SENP7, Z-RLRGG-aminoluciferin luminescence, 40 min. inhibition, % at 5 µM. actives 1.5% (n = 330,000). AID 434973;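 active = inhibition above about 50% at the single test dose, limit read from the data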
SENP1 inh = inhibitors of human SENP1 SUMO protease catalytic domain; Q9P0U3; recombinant SENP1 catalytic domain, CyPet-SUMO1-YPet FRET cleavage; inhibition, % at 10 µM; actives 0.21% (n = 360,000);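 active = inhibition at least 30% at 10 µM, raw YFP signal under a set limit, fluorescence ratio 0.5 to 1.5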
Target sequence (Q9P0U3 419-644 limits assumed): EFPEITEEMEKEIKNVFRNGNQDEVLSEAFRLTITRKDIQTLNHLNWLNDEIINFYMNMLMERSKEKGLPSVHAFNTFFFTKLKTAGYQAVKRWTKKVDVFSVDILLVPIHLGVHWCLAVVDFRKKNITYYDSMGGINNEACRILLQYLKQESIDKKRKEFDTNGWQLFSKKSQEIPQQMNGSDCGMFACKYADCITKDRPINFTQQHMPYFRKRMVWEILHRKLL
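Material – human SENP1 catalytic domain · Input – SENP1 enzyme, 20 pM final · Compound dosing – single concentration of 10 µM compound, 0.5% DMSO final · Timing – enzyme reaction for 50 min at room temperature, dark · Measured by – FRET fluorescence in CFP and YFP emission channels · Control set – no-enzyme wells low, DMSO-plus-enzyme wells high control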
SENP8 block-2 = blocks human SENP8 cleavage of Nedd8 substrate; inhibition, % at 20 µM; Q96LD8; actives 0.64% (n = 360,000); recombinant SENP8, Nedd8 substrate fluorescence; AID 602440; in the data active = inhibition mostly above about 40%, no sharp cut-off; inactive = mostly below about 27%
SENP6 inh = inhibitors of human SENP6 protease; inhibition, % at 10 µM; Q9GZR1; Recombinant SENP6 catalytic domain, aminoluciferin luminescence; actives 1.8% (n = 330,000);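 active = inhibition above about 50% at the single tested dose, limit read from the data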
SENP8 conf = confirmation of human SENP8 protease inhibitors | shares compounds with SENP7 inh | Recombinant SENP8, Z-RLRGG-aminoluciferin luminescence, 60 min | inhibition, % at 12.5 µM | actives 40% (n = 6,200) | AID 488912;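 active = mean inhibition across replicates above about 50%, limit read from the data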
SENP6 conf = human SENP6 inhibition, confirmed; inhibition, % at 12.5 µM; shares compounds with SENP7 inh; actives 58% (n = 6,200); recombinant SENP6, Z-RLRGG-aminoluciferin luminescence
SENP7 conf = human SENP7 inhibition, confirmed | recombinant SENP7, Z-RLRGG-aminoluciferin luminescence, 40 min | actives 69% (n = 6,200) | shares compounds with SENP7 inh | inhibition, % at 12.5 µM
Casp3 select = selectivity test for SENP inhibitors: human caspase-3 inhibition; inhibition, % at 12.5 µM; shares compounds with SENP7 inh; purified caspase-3, Z-DEVD-aminoluciferin luminescence, 60 min; actives 60% (n = 6,200);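 active = mean inhibition above about 50%, limit read from the data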
Luc interf = luminescence interference (SENP counter-screen); shares compounds with SENP7 inh; Pre-incubated SENP8/Z-RLRGG-aminoluciferin, luciferase luminescence interference; inhibition, % at 12.5 µM; actives 39% (n = 6,200); AID 488919;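 active = mean inhibition above about 50% when retested at one dose, limit read from the data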
Of the large screens only hits and unclear results are named; the others gave an inactive call (follow-up assays come after a bar, where shown).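 The calls were made as follows, unless noted: active = mean inhibition above about 50% in the one-dose retest (limit read from the data); inactive = the rest.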

Cn1cccc1Cc1nnc(SCC(=O)Nc2ccc3c(c2)OCO3)n1-c1ccc(F)cc1	none
CSc1nsc(/C=C/Nc2ccc(C(=O)O)cc2)c1C#N	SENP6 inh 58 | SENP8 conf inactive | SENP6 conf 68 | SENP7 conf 89 | Casp3 select 57 | Luc interf inactive
O=C(O)c1ccc(CN2C[C@@H](CO)O[C@@H](n3cnc4c(NCc5ccc(F)cc5)ncnc43)C2)cc1	none (no result: SENP8 block-1, SENP7 inh, SENP6 inh)
Cc1c(N=Cc2nc3ccccc3[nH]2)c(=O)n(-c2ccccc2)n1C	none
Cc1ccnc(N/C=C/C(=O)c2ccc(Br)cc2)c1	SENP8 block-1 87, SENP7 inh 96, SENP6 inh 88 | SENP8 conf inactive | SENP6 conf inactive | SENP7 conf 60 | Casp3 select 54 | Luc interf inactive
Oc1cccc(CN2CCOCC2)c1O	none (no result: SENP8 block-1, SENP7 inh, SENP6 inh)
CC(=O)OCC1(C)CN(c2ccccc2)NC1=O (stereo not given)	none
O=C1C(=C2SCCCS2)CC/C1=C\c1ccc(F)cc1	SENP8 block-1 96, SENP7 inh 99, SENP6 inh 95 | SENP8 conf inactive | SENP6 conf 68 | SENP7 conf 63 | Casp3 select 84 | Luc interf inactive
C[C@@H]1CN([C@H](C)CO)C(=O)CCCn2nncc2CO[C@H]1CN(C)Cc1cccc(C(=O)O)c1	none (no result: SENP8 block-1, SENP7 inh, SENP6 inh)
Cc1nc2ccccc2c(=O)n1/N=C/c1ccc([N+](=O)[O-])o1	none (no result: SENP1 inh, SENP8 block-2)
COC(=O)c1c(N)sc(C(=O)NCCc2ccccc2)c1C	SENP8 block-1 75, SENP7 inh 89, SENP6 inh 88 | SENP8 conf 85 | SENP6 conf 82 | SENP7 conf 95 | Casp3 select 89 | Luc interf 85
CC(=O)N1CCN(S(=O)(=O)c2cccc(C(=O)Nc3ccccc3N3CCCC3)c2)CC1	none
O=C(CSc1nc2ccccc2[nH]1)c1ccccc1F	SENP6 inh 57 | SENP8 conf 51 | SENP6 conf inactive | SENP7 conf 81 | Casp3 select 63 | Luc interf 62
Cc1cccc(-c2nc3c(s2)CCc2onc(-c4ccc(Br)cc4)c2-3)c1	none
COc1ccc(S(=O)(=O)n2nc(OC(=O)c3cccs3)cc2NC(=O)c2cccs2)cc1	none
O=C(COC(=O)c1cccnc1Cl)c1ccc(OC(F)F)cc1	SENP8 block-1 71.5, SENP7 inh 85.6 | SENP8 conf inactive | SENP6 conf 77.4 | SENP7 conf 97.2 | Casp3 select 89.2 | Luc interf 78.2
O=C(Nc1ccc(F)c(Cl)c1)c1nsc(Cl)c1Cl	SENP8 block-1 91, SENP7 inh 96, SENP6 inh 93 | SENP8 conf 53 | SENP6 conf 74 | SENP7 conf 87 | Casp3 select 80 | Luc interf inactive
CSCCC(NC(=O)c1ccccc1)C(=O)OCC(=O)NCc1ccco1 (stereo not given)	none
O=C(CSc1nc(Nc2ccccc2)nc(N2CCOCC2)n1)NC1CCCCC1	none
O=C(O)c1ccccc1CSc1nc2ccccc2o1	SENP8 block-1 56.7, SENP7 inh 61.7, SENP6 inh 84.6 | SENP8 conf 77.0 | SENP6 conf 74.8 | SENP7 conf 91.1 | Casp3 select 90.1 | Luc interf 81.0
COc1oc(-c2ccccc2)nc1C(F)(F)F	SENP7 inh 71 | SENP8 conf inactive | SENP6 conf inactive | SENP7 conf inactive | Casp3 select inactive | Luc interf inactive
CS(=O)(=O)c1ccc2nc(NC(=O)c3cccs3)sc2c1	SENP8 block-1 84, SENP7 inh 89, SENP6 inh 91 | SENP8 conf inactive | SENP6 conf 79 | SENP7 conf 95 | Casp3 select 88 | Luc interf 60

Assay outcomes deposited in PubChem by Sanford-Burnham Center for Chemical Genomics.
